# From PubChem
# Hits are enriched below; roughly 1.9% of the tested compounds scored in any of these assays.
# SENP1 FRET inh: blocks the human SENP1 SUMO protease catalytic domain. Q9P0U3. recombinant SENP1 catalytic domain, CyPet-SUMO1-YPet FRET cleavage. inhibition, % at 10 µM. actives 0.21% (n = 360,000). AID 624204;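 active = inhibition at least 30% at 10 µM, raw YFP signal under a set limit, fluorescence ratio 0.5 to 1.5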;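 note: 0% = enzyme with DMSO and 100% = no enzyme wells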
#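 Compound: 10 µM single point, 0.5% DMSO; Test system: hSENP1 catalytic domain, recombinant; Timing: 50 min reaction at room temperature; Technique: FRET, CFP and YFP emission; Control set: no-enzyme wells low, DMSO-plus-enzyme wells high control.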
# FAS TE block: blocks the thioesterase domain of human fatty acid synthase; P49327; recombinant FAS-TE, OMFH fluorogenic substrate, fluorescence endpoint; inhibition, % at 15 µM; actives 0.67% (n = 360,000);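 active = compounds whose normalised, plate-corrected inhibition of enzyme fluorescence in the single-dose primary screen is 50% or more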;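 note: 0% = DMSO with enzyme and 100% = substrate without enzyme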
# ADAM10 inh: ADAM10 inhibition, QFRET primary screen | O14672 | recombinant ADAM10, EDANS/DABCYL FRET peptide cleavage, 3 h | inhibition, % at 7 µM | actives 0.62% (n = 370,000) | AID 720582;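 active = inhibition above a per-campaign cutoff equal to the mean of compounds falling between control-based bounds plus 3 SD, cut at about 20% in these data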;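 note: 0% = DMSO wells while the 100% control is not disclosed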
# Target sequence (O14672 214-748 limits assumed): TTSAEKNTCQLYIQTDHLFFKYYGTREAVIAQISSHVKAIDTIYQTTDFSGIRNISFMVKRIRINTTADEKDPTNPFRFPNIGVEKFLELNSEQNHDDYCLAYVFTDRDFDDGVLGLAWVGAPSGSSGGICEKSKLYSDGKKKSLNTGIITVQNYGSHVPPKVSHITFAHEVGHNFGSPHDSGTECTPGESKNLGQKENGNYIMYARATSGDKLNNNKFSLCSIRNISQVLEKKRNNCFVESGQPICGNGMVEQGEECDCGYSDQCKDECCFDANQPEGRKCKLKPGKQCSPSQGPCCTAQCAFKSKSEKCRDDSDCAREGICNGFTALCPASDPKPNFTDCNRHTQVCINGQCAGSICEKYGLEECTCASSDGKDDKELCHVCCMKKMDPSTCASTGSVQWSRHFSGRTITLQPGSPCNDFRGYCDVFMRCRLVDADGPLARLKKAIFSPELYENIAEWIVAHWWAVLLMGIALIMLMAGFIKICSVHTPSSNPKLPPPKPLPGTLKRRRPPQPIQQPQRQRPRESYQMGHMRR
# ADAM17 inh: inhibits human ADAM17. P78536. recombinant ADAM17, EDANS/DABCYL FRET peptide cleavage. inhibition, % at 6.95 µM. actives 0.83% (n = 370,000);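 active = inhibition above the mean of compounds lying between control limits plus 3 SD, set per campaign, cut at about 8.5% in these data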;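 note: 0% = DMSO-only wells as the low control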
# ADAM10 ctr: inhibits human ADAM10 in ADAM17 exosite counter-screen; inhibition, % at 6.95 µM; recombinant ADAM10, EDANS/DABCYL FRET peptide cleavage, 3 h; AID 743256; actives 47% (n = 2,900); shares compounds with ADAM17 inh;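 active = mean inhibition over the triplicate runs exceeds the activity threshold set in the earlier primary screen, cut at about 20% in these data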;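 note: 0% = DMSO wells and 100% = marimastat wells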
# ADAM17 confirm: confirmation of inhibitors of human ADAM17 | shares compounds with ADAM17 inh | recombinant ADAM17, EDANS/DABCYL QFRET peptide cleavage | inhibition, % at 6.95 µM | actives 65% (n = 2,900);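 active = mean inhibition across replicates above the hit cutoff set in the primary screen, cut at about 8.5% in these data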;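 note: 0% = DMSO wells and 100% = marimastat wells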
# Active calls of the source: *; i = inactive; . = no result given.
SMILES,SENP1 FRET inh,FAS TE block,ADAM10 inh,ADAM17 inh,ADAM10 ctr,ADAM17 confirm
COc1nccnc1NS(=O)(=O)c1ccc(N=Cc2c(C)[nH]n(-c3ccc(Cl)cc3)c2=O)cc1,.,.,-3.4,1.2,.,.
Cc1cc(C)n(CCc2nc(-c3ccc(C(C)(C)C)cc3)cs2)n1,-2.2,14.0,19.0,12.3*,14.3,11.4*
CCOc1ccc(NS(=O)(=O)c2ccc3c(c2)CCN3C(=O)CCC(=O)O)cc1,1.6,-3.2,13.9,9.8*,-3.4,-0.3
Cc1ccc(-c2nn3c(C)nnc3s2)cc1NC(=O)c1cccs1,1.6,-2.2,8.0,11.5*,5.7,7.5
CC(C)NC(=O)N(C)C[C@H]1Oc2ccc(NC(=O)Nc3ccccc3)cc2C(=O)N([C@@H](C)CO)C[C@@H]1C,-2.2,-7.2,-3.9,10.8*,1.6,4.9
COc1cc(C(C(=O)NC2CCCCC2)N(Cc2cccs2)C(=O)Cc2c[nH]c3ccccc23)cc(OC)c1OC (configuration not stated),-1.7,11.0,-5.0,3.2,.,.
CCn1cc(C(=O)NCCc2ccc(C)cc2)c(=O)c2cc(S(=O)(=O)N(C)C)ccc21,.,.,-4.5,-7.7,.,.
O=C(Nc1ccc(Br)cc1)c1ccc(F)c(S(=O)(=O)NCc2cccs2)c1,2.0,26.8,20.4*,9.3*,25.2*,15.8*
C[C@@H]1CN([C@H](C)CO)C(=O)c2cc(NS(=O)(=O)c3ccc(F)cc3)ccc2O[C@@H]1CN(C)Cc1ccc(Cl)c(Cl)c1,-0.6,18.8,14.2,9.6*,39.5*,19.1*
CCc1ccc(NS(=O)(=O)c2ccc3[nH]cc(C(=O)N4CCc5ccccc54)c(=O)c3c2)cc1,0.7,13.0,12.5,10.5*,13.9,10.9*
CCOC(=O)CCCc1c[nH]c2ccccc12,1.6,-5.2,-6.0,-4.4,.,.
Brc1ccc(-c2csc(N3CCC(c4nn[nH]n4)CC3)n2)cc1,.,.,6.3,-1.7,.,.
Nc1cc(S(=O)(=O)N2CCCCC2)ccc1Oc1ccc(Cl)cc1,1.2,23.7,19.5,8.8*,16.9,11.2*
C[C@H](CO)N1C[C@H](C)[C@@H](CN(C)C(=O)Nc2ccc(C(F)(F)F)cc2)Oc2ccc(NC(=O)Cc3ccccc3)cc2C1=O,0.7,8.6,16.4,16.2*,16.9,9.6*
CC(C)NC(=O)N(C)C[C@H]1Oc2ccc(NC(=O)Cc3ccccc3)cc2C(=O)N([C@H](C)CO)C[C@@H]1C,1.9,-4.3,0.8,9.1*,-9.2,0.6
C[C@H](O)[C@@H]1C(=O)N2CCc3c([nH]c4cccc(-c5ccccc5)c34)[C@@H]2C[C@@H]1N(C)C(=O)c1ccco1,.,.,i,-161.5,.,.
Oc1ccccc1CN1CCCC(N2CCN(c3cccc(C(F)(F)F)c3)CC2)C1 (configuration not stated),1.2,-0.3,11.4,9.0*,23.7*,19.3*
Cc1ccc(C(=O)c2cn[nH]c2-c2ccccc2O)cc1,-0.4,-72.5,15.0,8.8*,-1.8,-1.0
Cc1ccc(Cn2cc(CN3[C@@H](Cc4ccccc4)COc4cc(Br)ccc4S3(=O)=O)nn2)cc1,.,.,-3.0,1.3,.,.
C[C@H](c1ccccc1)N1C[C@H](COCc2ccccc2)Oc2cc(N3CC[C@@H](O)C3)ccc2S1(=O)=O,2.5,18.5,13.4,9.8*,28.8*,15.2*
CC(C)CN(C(=O)COC(=O)CCC(=O)c1ccc(F)cc1)c1c(N)n(Cc2ccccc2)c(=O)[nH]c1=O,-3.8,1.2,6.4,13.4*,3.1,4.4
COC(=O)[C@]12C[C@H](CC(=O)NCCCCc3ccccc3)C(=O)N(Cc3ccccc3)C1=C[C@H](C(C)C)O[C@@H]2C1CC1,.,.,17.1,16.8*,25.9*,13.2*
COC(=O)c1ccc(CNC(=O)COC(=O)C23CC4CC(CC(C4)C2)C3)cc1,0.0,0.2,10.3,8.7*,8.6,2.7
COC(=O)c1cc2c(c3c4ccccc4n(S(=O)(=O)c4ccc(OC)cc4)c13)C(=O)N(Cc1ccco1)C2,.,.,-31.1,-3.3,.,.
COc1ccc2c(c1)[C@@]1(NCCc3c1[nH]c1ccc(OC)cc31)C(=O)N2C,.,.,6.9,-1.7,.,.
SMILES,SENP1 FRET inh,FAS TE block,ADAM10 inh,ADAM17 inh,ADAM10 ctr,ADAM17 confirm
COCCCNC(=O)C[C@H]1C[C@@]2(C(=O)OC)C(=C[C@H](C3CCCC3)O[C@@H]2C)N(Cc2ccccc2)C1=O,.,.,-1.0,7.2,.,.
COc1cc(/C=C(/C#N)c2ccc(F)cc2)ccc1Oc1ccc([N+](=O)[O-])cn1,2.3,32.4,10.8,7.4,.,.
OC(c1ccccc1)(c1nc(-c2cc(F)cc(F)c2)cs1)C(F)(F)F (configuration not stated),0.9,36.9,17.3,9.5*,39.9*,17.8*
COc1ccc(CNS(=O)(=O)CC2NCCc3ccccc32)cc1 (configuration not stated),.,.,9.1,1.0,.,.
O=C(Nc1ccc2c(c1)OCO2)C1Cc2c(-c3ccccc3Oc3ccccc3)ccnc2O1 (configuration not stated),0.0,27.2,4.2,8.9*,20.1*,9.7*
COC(=O)[C@]12C[C@H](CC(=O)NCc3ccc(C)o3)C(=O)N(Cc3ccc(Cl)cc3Cl)C1=C[C@H](C(C)C)O[C@@H]2C1CC1,.,.,7.8,1.5,.,.
CC(C)(C)c1ccc(C(=O)Nc2cc(Cl)ccc2C(=O)O)cc1,.,.,12.2,0.7,.,.
CC1=NN(c2ccccc2)C(=O)/C1=C/c1cccs1,0.2,-11.0,18.4,10.3*,0.7,0.3
Nc1nonc1C(=O)NCCNCc1ccccc1OCc1ccccc1F,-2.2,-3.9,0.3,-6.6,.,.
CC1=NN(c2ccccc2)C(=O)C1=Cc1ccccc1,1.5,-2.8,-8.9,-3.7,.,.
CC1CC(C)CN(CCCNC(=O)CN2C(=O)CSc3ccc(S(=O)(=O)N4CCCCC4)cc32)C1 (configuration not stated),-0.7,-4.2,-1.1,10.4*,12.4,9.8*
CCOC(=O)N1CCN(C(=O)C[C@H]2C[C@@]3(C(=O)OC)C(=C[C@H](C(C)C)O[C@@H]3C3CC3)N(Cc3ccc(Cl)cc3Cl)C2=O)CC1,.,.,5.9,9.2*,18.1,12.5*
CCCCN(C)S(=O)(=O)c1ccc2[nH]c(=O)oc2c1,.,.,1.0,2.1,.,.
Cc1ccc([C@@H]2CC(=O)[C@@H]3CN(S(=O)(=O)c4ccc(C)cc4)[C@H](c4ccccc4F)C[C@@H]3N2S(=O)(=O)c2ccc(C)cc2)cc1,0.0,19.6,-0.2,-0.6,.,.
C=CCN1[C@@H](Cc2ccccc2)COc2cccc(F)c2S1(=O)=O,.,.,3.5,2.2,.,.
CC1CC(C)CN(S(=O)(=O)c2ccc(NC(=O)CN3C(=O)NC(C)(c4ccccc4)C3=O)cc2)C1 (configuration not stated),-0.4,16.8,16.9,10.0*,20.9*,11.8*
Cc1cc(NC(=O)COC(=O)C(Nc2ccc(C(F)(F)F)cc2Cl)C(C)C)no1 (configuration not stated),1.4,26.4,19.6,10.1*,41.2*,23.6*
COC(=O)[C@]1(Cc2ccccc2)NC=C(C(=O)c2ccccc2)[C@@H]1c1cccs1,.,.,-5.1,-2.6,.,.
O=C(CSc1nc2ccccc2o1)NN=C/C=C/c1ccccc1,.,.,18.8,9.5*,13.5,15.9*
